# Source: PubChem (Broad Institute)
# miR122 inh = inhibitors of miR-122 in Huh7 cells; Huh7 miR-122 Renilla luciferase sensor, 48 h; neutral wells = 0, positive control = 100; activation (reporter increase), % at 12.5 µM; 340,000 tested, 0.3% active;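 active = mean replicate activation score at least 90 and every replicate individually at or above 90; inconclusive = only one of the two criteria met; inactive = neither criterion met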;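 also: higher luciferase means less miR-122 activity so hits act as miR-122 inhibitors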
# Rtt109 HAT inh = blocks Candida albicans Rtt109/Vps75 acetyltransferase activity | inhibition, % at 34.9 µM | purified Rtt109/Vps75, ThioGlo CoA-SH fluorescence, 4 h | AID 540336 | 330,000 tested, 0.16% active | Q5AAJ8;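 active = inhibition of at least 50% in every replicate; inconclusive = best replicate reaches 50% inhibition but some replicates fall short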
# Target sequence (Q5AAJ8 whole entry, looked up): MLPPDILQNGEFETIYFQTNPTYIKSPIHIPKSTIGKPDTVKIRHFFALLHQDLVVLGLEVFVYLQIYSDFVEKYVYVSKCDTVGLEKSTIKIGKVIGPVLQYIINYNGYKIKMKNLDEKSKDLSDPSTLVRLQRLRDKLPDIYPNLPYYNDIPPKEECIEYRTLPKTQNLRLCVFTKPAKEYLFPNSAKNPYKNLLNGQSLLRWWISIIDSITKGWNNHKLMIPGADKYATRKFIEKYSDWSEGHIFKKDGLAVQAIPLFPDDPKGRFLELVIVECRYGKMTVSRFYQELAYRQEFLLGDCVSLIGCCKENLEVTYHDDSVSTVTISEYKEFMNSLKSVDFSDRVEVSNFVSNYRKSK
# GSIS activator = primary screen for activators of insulin secretion dependent on glucose, INS-1E cells, GLuc reporter luminescence; INS-1E GLuc reporter insulin secretion, 2-3 h; activation, % at 16.6 µM; 370,000 tested, 0.61% active; AID 743287;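 active = lowest replicate activation of at least 40%, so every replicate reaches that level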;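 also: 0% = median of neutral control wells and 100% = median of IBMX positive control wells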
# HIV Env fusion = inhibitors of HIV Env-mediated cell fusion | 360,000 tested, 1.1% active | HeLa-JRFL Env/CEM21 cell fusion, luciferase | inhibition, % at 12.3 µM;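 active = mean replicate inhibition score of at least 50 and every replicate individually at or above 50; inconclusive = only one of the two criteria met; inactive = mean below 50 and not all replicates reaching 50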;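 also: 0% = plate neutral controls and 100% = maraviroc near 300 nM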
# dFosB activator = mouse delta FosB homodimer activation; 340,000 tested, 0.99% active; AID 493131; activation, % at 25 µM; P13346; purified delta FosB, TAMRA-CDK5 oligo fluorescence polarization; percent of positive-control signal above neutral wells;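 active = mean activation above about 17%, with every replicate also reaching it, limit read from the data, passing the limit was not always enough; inconclusive = only one of the two conditions met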
# Target sequence (P13346 whole entry, looked up): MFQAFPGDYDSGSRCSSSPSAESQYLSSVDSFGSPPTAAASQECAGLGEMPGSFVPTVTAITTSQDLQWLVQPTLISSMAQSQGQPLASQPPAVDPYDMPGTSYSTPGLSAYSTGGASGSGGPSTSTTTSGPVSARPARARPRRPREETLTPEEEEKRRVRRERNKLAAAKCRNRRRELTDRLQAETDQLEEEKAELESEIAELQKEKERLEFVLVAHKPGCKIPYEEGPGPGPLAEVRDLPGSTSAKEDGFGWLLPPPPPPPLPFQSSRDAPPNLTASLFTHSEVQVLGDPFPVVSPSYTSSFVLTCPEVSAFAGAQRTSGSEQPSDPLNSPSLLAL
# Cneo AK release = Cryptococcus neoformans lysis via adenylate kinase release | C. neoformans lysis, adenylate kinase release luminescence, 4 h; normalised: neutral wells 0, clomiphene wells 100 | lysis activity, % at 15 µM | 360,000 tested, 0.2% active;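 active = mean lysis activity across replicates of at least 80%, whatever share of replicates individually reach that level; inactive = mean lysis activity below 80%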
#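 Test system: log-phase Cryptococcus neoformans yeast cells; Quantity: yeast cell density of 5 × 10^6 cells/mL; Buffer or medium: YPD; Doses: single compound concentration per well; Timing: 4 h at 37 °C static, read 1 h later; Measured by: AK luminescence; Read-out basis: lysis from increased AK signal; Control set: Clomiphene as positive control.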
# * hit, by the source's call; ? = inconclusive; . = no result given; ! = not confirmed by another sample; [ ] = dose if it differs, or a comment. Only some compounds are listed: those with a hit (about 2.4% of all), similar ones and a draw of the others.
SMILES,miR122 inh,Rtt109 HAT inh,GSIS activator,HIV Env fusion,dFosB activator,Cneo AK release
C[C@@H]1CN([C@@H](C)CO)C(=O)Cc2cc(NS(=O)(=O)c3ccc(F)cc3)ccc2O[C@H]1CN(C)C(=O)Nc1cccc2ccccc12,.,.,-6,.,.,.
COc1cccc(NC(=O)CN(C)C(=O)c2cccc(S(=O)(=O)N3CCN(c4ccc(F)cc4)CC3)c2)c1,1,5,-36,39,-20,-2
CO[C@@H]1CN(C)C(=O)c2cc(NC(=O)Nc3cccc(F)c3)ccc2OC[C@@H](C)N(C)C[C@H]1C,-1[16.7 µM],.,-6,26[16.7 µM],.,4
CC1(C)c2ccccc2N2CC(=O)N(CC(N)=O)C21C (stereo not given),2,41,.,.,40*,0
Cc1ccc(N(CC(O)Cn2c3ccccc3c3ccccc32)S(C)(=O)=O)cc1 (stereo not given),1,19,-7,.,-12,-1
CCOC(=O)C1=C[C@@H](C(C)(C)C)N(S(=O)(=O)c2ccc(OC)cc2)[C@H]1c1ccccc1,-10,.,-52,63*,.,4
C[C@H](CO)N1C[C@H](C)[C@@H](CN(C)Cc2ccc(Cl)c(Cl)c2)Oc2c(NC(=O)c3ccncc3)cccc2C1=O,106*![16.7 µM],-27,-34,-11[16.7 µM],-11,2
Cc1ccc(NC(=O)Cn2sc3nc(C)cc(C)c3c2=O)c(Cl)c1,6,154*,-6,-14,-6,-7
COCCn1c(=NC(=O)c2nc3ccccc3s2)sc2cc(S(C)(=O)=O)ccc21,7,-4,-6,1,-8,-1
OC(CNCCc1ccc(C(F)(F)F)cc1)COc1cccc2ccccc12 (stereo not given),-6,11,506*,14,-14,.
O=C(NC(=S)Nc1nc(-c2ccccc2)cs1)c1ccco1,.,-3,-6,-5,-4,-1
COc1ccc(CC(=O)OCC(=O)Nc2cccc(C(C)=O)c2)cc1OC,0,5,59*,.,-10,.
Cc1ccc(Nc2c(-c3ccccn3)nc3cc(C)ccn23)cc1,-36,.,-30,4,21*,5
CC(=O)Nc1nc(-c2ccccc2)nc(-c2ccccc2OC(C)=O)n1,13,3,14,.,-26,0
O=c1c2ccccc2nnn1Cc1ccccc1,-7,7,45*,-2,0,.
Cc1ccccc1C(=O)Nc1ccc(Br)c(C)n1,128*,-5,-10,.,-11,-5
C[C@H]1CN(C)C(=O)c2cc(N)ccc2O[C@H]1CN(C)C,.,.,6,.,.,.
Cc1ccc2nc(-c3ccc(NC(=O)c4ccco4)cc3)[nH]c2c1,1,5,-18,.,43*,-7
Cc1ccc(OCc2nnc(SCC(=O)Nc3nccs3)n2-c2ccccc2)cc1C,-6,-16,.,.,-8,-1
C=C1SC(=Nc2c(C)cccc2Cl)N(C(=O)c2sc3ccccc3c2Cl)C12CCCCC2,.,4,135*,13,-4,-1
CCOC(=O)c1c(C)oc2c1c(C(c1ccccc1)N1CCOCC1)c(O)c1ccccc12 (stereo not given),-6,-2,.,-362,-9,-1
O=C(C[C@H]1CC[C@@H]2[C@H](COC[C@H](O)CN2C(=O)Nc2ccc(Cl)c(Cl)c2)O1)NCc1ccccc1,-5[16.7 µM],.,-14,.,.,-4
O=C(NNC(=O)c1ccc(Br)s1)c1csc(N2CCOCC2)n1,-10,1,5,.,61*,-1
COCCNC(=O)c1cc(S(=O)(=O)N(C)C2CCCCC2)ccc1Cl,5,.,-7,57*,.,0
CC(=O)c1c(C)[nH]c(C(=O)OCC(=O)Nc2ccc(C)cc2[N+](=O)[O-])c1C,.,2,-20,88*,-8,.
SMILES,miR122 inh,Rtt109 HAT inh,GSIS activator,HIV Env fusion,dFosB activator,Cneo AK release
CCCC#Cc1ccc2c(c1)O[C@@H](CN(C)C(=O)C1CCCCC1)[C@H](C)CN([C@H](C)CO)S2(=O)=O,19[16.7 µM],.,-10,62*[16.7 µM],.,.
CCOC(=O)c1c(C)[nH]c(C(=O)OCC(=O)Nc2sccc2C(N)=O)c1C,-5,-3,31,.,22*,.
CSc1nc(N(C)C)nc(N2CC(=O)N(CCNS(=O)(=O)c3ccc(C)cc3)C2=N)n1,.,8,40*,13,-6,.
CC(C)[C@@H](C)NC(=O)N(C)C[C@H]1OCc2ccccc2-c2ccccc2C(=O)N([C@H](C)CO)C[C@H]1C,.,.,3,.,.,.
Cc1ccccc1S(=O)(=O)N1[C@@H]2CNC[C@H]1C2c1ccc(/C=C/c2ccccc2)cc1 (stereo not given in full),.,.,11,.,.,.
CCOC(=O)N1CCC(N2C(=O)c3ccc(C(=O)NCCOC)cc3C2=O)CC1,-4,0,14,-7,1,-1
CCCc1cc(C(=O)Nc2cc(C)nn2-c2ccccc2)no1,-5,-19,2,60*,3,1
COc1cc2c(cc1OC)CN(C(=O)CCOc1ccccc1)CC2,.,-5,21,12,-3,0
CS(=O)(=O)c1ccc(C(=O)OCC(=O)Nc2cccnc2Cl)cc1[N+](=O)[O-],.,8,118*,.,-10,0
C=CCNC(=S)N/N=C/c1ccc(-c2ccc(Cl)cc2Cl)o1,3,-7,56,-234,3,57
C[C@H](CO)N1C[C@H](C)[C@H](CN(C)Cc2ccncc2)Oc2cc(C3=CCCC3)ccc2S1(=O)=O,-3[16.7 µM],.,-9,28[16.7 µM],.,-1
COc1cccc(CN2CC3(CN(C(C)=O)C3)c3c(n(C)c4cc(OC)ccc34)[C@H]2CO)c1,.,.,-6,.,.,.
CCOC(=O)CCCCCC(=O)Nc1ccc2c(c1)C(=O)N([C@@H](C)CO)C[C@H](C)[C@H](CN(C)S(C)(=O)=O)O2,.,.,-1,.,.,.
CC(=O)c1ccc(NC(=O)CSc2nc(N3CCOCC3)nc(N3CCOCC3)n2)cc1,-2,3,13,-5,-10,1
Cc1ccc2c(c1)c(-c1ccccc1)nc1nncn12,8,-7,46*,-29,-12,-4
OC(c1ccccc1)(c1nc(-c2cccc(C(F)(F)F)c2)cs1)C(F)(F)F (stereo not given),17,.,106*,10,.,-13
C[C@@H]1CN([C@@H](C)CO)S(=O)(=O)c2ccc(-c3ccccc3)cc2O[C@H]1CN(C)Cc1ccccc1,2[16.7 µM],.,-13,55*[16.7 µM],.,.
Cc1cc(C)n(CCC(=O)N/N=C/c2c(O)ccc3ccccc23)n1,3,1,-1,9,-6,.
C[C@@H]1CCCCO[C@@H](CN(C)Cc2ccc(C(F)(F)F)cc2)[C@H](C)CN([C@@H](C)CO)C(=O)c2cc(NC(=O)Cc3ccccc3)ccc2O1,-22[16.7 µM],.,-12,?,.,1
O=[N+]([O-])c1cccc(COc2ccc(CO)cc2)c1,.,.,7,-67,.,.
